molecular target: T1, Adrenergic receptor alpha-1 (Rattus norvegicus, UniProt P15823+P23944+P43140); experiment: Displacement of [3H]prazosin binding to Alpha-1 adrenergic receptor sites on rat cerebral cortical membranes at 100 nM concentration; type: cell membranes, Membrane; conditions: not given
T1 sequence (P15823 whole entry): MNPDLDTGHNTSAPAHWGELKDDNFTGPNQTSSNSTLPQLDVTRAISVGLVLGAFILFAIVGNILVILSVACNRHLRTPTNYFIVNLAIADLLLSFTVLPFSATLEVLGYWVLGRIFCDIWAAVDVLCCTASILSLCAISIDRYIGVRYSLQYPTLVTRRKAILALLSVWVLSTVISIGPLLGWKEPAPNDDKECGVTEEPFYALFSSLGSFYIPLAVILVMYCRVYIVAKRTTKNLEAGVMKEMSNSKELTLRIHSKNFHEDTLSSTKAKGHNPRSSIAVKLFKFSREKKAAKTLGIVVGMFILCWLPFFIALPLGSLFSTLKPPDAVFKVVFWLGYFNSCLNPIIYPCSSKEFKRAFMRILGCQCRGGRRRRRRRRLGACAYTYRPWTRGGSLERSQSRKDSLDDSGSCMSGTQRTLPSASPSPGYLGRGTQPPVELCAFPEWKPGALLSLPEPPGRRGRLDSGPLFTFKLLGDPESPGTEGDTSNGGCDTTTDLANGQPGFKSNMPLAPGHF
T1 sequence (P23944 whole entry): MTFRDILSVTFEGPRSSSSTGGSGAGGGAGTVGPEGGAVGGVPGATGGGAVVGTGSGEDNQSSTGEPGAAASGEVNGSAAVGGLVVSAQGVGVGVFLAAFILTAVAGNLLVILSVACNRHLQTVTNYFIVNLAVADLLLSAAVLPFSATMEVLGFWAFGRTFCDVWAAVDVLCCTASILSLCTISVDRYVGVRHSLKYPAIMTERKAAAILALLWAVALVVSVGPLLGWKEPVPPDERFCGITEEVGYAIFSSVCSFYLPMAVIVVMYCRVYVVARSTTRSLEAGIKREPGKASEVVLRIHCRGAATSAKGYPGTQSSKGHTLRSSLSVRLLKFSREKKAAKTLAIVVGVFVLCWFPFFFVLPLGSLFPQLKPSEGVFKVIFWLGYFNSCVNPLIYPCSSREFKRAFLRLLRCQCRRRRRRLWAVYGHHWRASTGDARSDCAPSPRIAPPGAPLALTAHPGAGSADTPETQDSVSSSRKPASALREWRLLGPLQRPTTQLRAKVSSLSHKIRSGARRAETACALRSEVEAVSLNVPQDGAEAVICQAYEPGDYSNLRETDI
T1 sequence (P43140 whole entry): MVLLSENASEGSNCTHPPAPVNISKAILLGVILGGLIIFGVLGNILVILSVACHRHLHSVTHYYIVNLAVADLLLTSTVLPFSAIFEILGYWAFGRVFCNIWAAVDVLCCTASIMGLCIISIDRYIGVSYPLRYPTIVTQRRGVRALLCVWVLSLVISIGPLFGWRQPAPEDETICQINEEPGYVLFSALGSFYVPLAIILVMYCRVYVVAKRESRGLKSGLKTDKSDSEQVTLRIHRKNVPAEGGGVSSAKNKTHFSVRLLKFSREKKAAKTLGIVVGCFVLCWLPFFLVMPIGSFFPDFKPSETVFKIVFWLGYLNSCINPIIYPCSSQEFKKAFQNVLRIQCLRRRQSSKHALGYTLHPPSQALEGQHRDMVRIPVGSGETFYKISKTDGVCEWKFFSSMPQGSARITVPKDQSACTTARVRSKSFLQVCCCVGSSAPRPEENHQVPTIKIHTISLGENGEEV

| -Log IC50 | SMILES |
| --- | --- |
| 9.16 | COc1cc2nc(N3CCN(C(=O)/C=C/c4ccccc4)CC3)nc(N)c2cc1OC |
| 7.53 | COC(=O)/C=C/C(=O)Nc1ccc(/C=C/C(=O)N2CCN(c3nc(N)c4cc(OC)c(OC)cc4n3)CC2)cc1 |
| 8.36 | C/C=C/C=C/C(=O)N1CCN(c2nc(N)c3cc(OC)c(OC)cc3n2)CC1 |
| 7.17 | COc1cc2nc(N3CCN(C(=O)/C=C/c4ccc(NC(=O)CBr)cc4)CC3)nc(N)c2cc1OC |
| 7.64 | COc1cc2nc(N3CCN(C(=O)/C=C/c4ccc(F)cc4)CC3)nc(N)c2cc1OC |
| 8.47 | COc1ccc(/C=C/C(=O)N2CCN(c3nc(N)c4cc(OC)c(OC)cc4n3)CC2)cc1 |
| 8.35 | COC(=O)/C=C/C(=O)Nc1ccc(CCCCC(=O)N2CCN(c3nc(N)c4cc(OC)c(OC)cc4n3)CC2)cc1 |
| 7.4 | COc1cc2nc(N3CCN(C(=O)/C(F)=C/c4ccccc4)CC3)nc(N)c2cc1OC |

| SMILES | -Log IC50 |
| --- | --- |
| COc1cc2nc(N3CCN(C(=O)/C=C/c4ccc(N=C=S)cc4)CC3)nc(N)c2cc1OC | 6.99 |

molecular target: Adrenergic receptor alpha-1 (Rattus norvegicus) (UniProt P15823+P23944+P43140); experiment: Irreversible action of compound towards Alpha-1 adrenergic receptor on rat cerebral cortical membranes was determined at 1000 nM concentration; type: cell membranes; conditions: Membrane
In short: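 Cortical membranes in Tris/MgCl2 buffer were preincubated 1 h at 30 °C with compound or buffer alone. Isothiocyanates were run in 50 mM phosphate with 1 mM EDTA, pH 7. Membranes were diluted, kept 10 min on ice and washed by four centrifugations. […] Bmax came from Scatchard plots, at least 3 experiments.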

| Decrease in Bmax | SMILES |
| --- | --- |
| 0% | COC(=O)/C=C/C=C/C(=O)N1CCN(c2nc(N)c3cc(OC)c(OC)cc3n2)CC1 |

molecular target: T1, Adrenergic receptor alpha-1; experiment: Binding affinity at Alpha-1 adrenergic receptor sites on rat cerebral cortical membranes by [3H]prazosin displacement.; conditions: not given
In short: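 Rat cortex membranes were washed and resuspended in 50 mM Tris pH 7.4 with 10 mM MgCl2, about 200–300 μg protein per tube. […] Nonspecific binding used 10 μM phentolamine. Tubes were run in duplicate, IC50 came from displacement curves, and there were 3–5 experiments or duplicate experiments.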

| -Log IC50 | SMILES |
| --- | --- |
| 8.27 | COc1cc2nc(N3CCN(/C(S)=N/C4CCCCC4)CC3)nc(N)c2cc1OC |
| 7.01 | COc1cc2nc(N3CCN(/C(S)=N/c4ccc(NC(=S)N5CC5)cc4)CC3)nc(N)c2cc1OC |
| 8.47 | COc1cc2nc(N3CCN(C(=O)CCc4ccccc4)CC3)nc(N)c2cc1OC |
| 7.31 | COc1cc2nc(N3CCN(C(=O)c4ccc5ccccc5c4)CC3)nc(N)c2cc1OC |
| 11.16 | COc1cc2nc(N3CCN(/C(S)=N/c4ccccc4)CC3)nc(N)c2cc1OC |
| 9.29 | COc1cc2nc(N3CCN(C(=O)C4CC4c4ccccc4)CC3)nc(N)c2cc1OC (stereo unspecified) |
| 7.1 | COc1cc2nc(N3CCN(C(=O)/C=C/c4ccc(Br)cc4)CC3)nc(N)c2cc1OC |
| 7.93 | COc1cc2nc(N3CCN(C(=O)c4cccc(CCl)c4)CC3)nc(N)c2cc1OC |
| 7.94 | COc1cc2nc(N3CCN(S(=O)(=O)c4ccc(C)cc4)CC3)nc(N)c2cc1OC |
| 7.56 | COc1cc2nc(N3CCN(C(=O)Nc4ccccc4)CC3)nc(N)c2cc1OC |
| 7.06 | COc1cc2nc(N3CCN(C(=O)/C=C/C(=O)c4ccccc4)CC3)nc(N)c2cc1OC |
| 7.9 | COc1cc2nc(N3CCN(C(=O)/C=C/c4ccc(Cl)cc4)CC3)nc(N)c2cc1OC |
| 7.68 | COc1cc2nc(N3CCN(C(=O)/C=C/c4cccc(F)c4)CC3)nc(N)c2cc1OC |
| 7.47 | COc1cc2nc(N3CCN(S(=O)(=O)c4cccs4)CC3)nc(N)c2cc1OC |
| 7.7 | COc1cc2nc(N3CCN(/C(S)=N/c4ccc(N=[N+]=[N-])cc4)CC3)nc(N)c2cc1OC |
| 7.9 | COc1cc2nc(N3CCN(C(=O)COc4ccccc4)CC3)nc(N)c2cc1OC |

| SMILES | -Log IC50 |
| --- | --- |
| COc1cc2nc(N3CCN(C(=O)c4ccc(N=C=S)c(I)c4)CC3)nc(N)c2cc1OC | 7.29 |

molecular target: T1, Adrenergic receptor alpha-1; experiment: Compound is evaluated for its ability to compete with [3H]prazosin for binding to Alpha-1 adrenergic receptor sites on rat cerebral cortical membranes at 100 nM concentration; conditions: not given

| -Log IC50 | SMILES |
| --- | --- |
| 7.88 | COc1cc2nc(N3CCN(C(=O)C4OC4c4ccccc4)CC3)nc(N)c2cc1OC (stereo unspecified) |

molecular target: T1, Adrenergic receptor alpha-1; experiment: Compound is evaluated for its ability to compete with [3H]prazosin for binding to Alpha-1 adrenergic receptor sites on rat cerebral cortical membranes at 10 nM concentration; conditions: not given

| -Log IC50 | SMILES |
| --- | --- |
| 8.8 | COc1cc2nc(N3CCN(C(=O)C4CC5C=CC4C5)CC3)nc(N)c2cc1OC (stereo unspecified) |
| 8.12 | COc1cc2nc(N3CCN(C(=O)C4=CC5C=CC4CC5)CC3)nc(N)c2cc1OC (stereo unspecified) |

molecular target: T1, Adrenergic receptor alpha-1; experiment: Compound is evaluated for its ability to compete with [3H]prazosin for binding to Alpha-1 adrenergic receptor sites on rat cerebral cortical membranes at 1000 nM concentration; conditions: not given

| -Log IC50 | SMILES |
| --- | --- |
| 7.41 | COC(=O)/C=C/C=C/C(=O)N1CCN(c2nc(N)c3cc(OC)c(OC)cc3n2)CC1 |

Reference: ChEMBL document CHEMBL1124343 (J Med Chem, 1989)
